According to ChEMBL document CHEMBL1165996, “Terpenoids from Salvia trijuga” (J Nat Prod, 2010):

Tests used:
Format in all cases: functional, cell-based
[1] = tested on: SW480; assay: Cytotoxicity against human SW480 cells after 48 hrs by MTT assay; conditions: SW480, 48 h
In short: (§1)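 Cells seeded in 96-well plates 12 h before dosing, then continuously exposed to a range of compound concentrations for 48 h. MTT added for a further 4 h, then 20% SDS added and left 12 h at room temperature. OD read at 595 nm. IC50 calculated by the Reed and Muench method.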

[2] = tested on: A549; assay: Cytotoxicity against human A549 cells after 48 hrs by MTT assay; conditions: A549, 48 h; in short: as §1
[3] = tested on: HL-60; assay: Cytotoxicity against human HL60 cells after 48 hrs by MTT assay; conditions: HL-60, 48 h; in short: as §1
[4] = tested on: MCF7; assay: Cytotoxicity against human MCF7 cells after 48 hrs by MTT assay; conditions: MCF7, 48 h; in short: as §1
[5] = tested on: SMMC-7721; assay: Cytotoxicity against human SMMC7721 cells after 48 hrs by MTT assay; conditions: SMMC-7721, 48 h; in short: as §1

SMILES	IC50 [1]	IC50 [2]	IC50 [3]	IC50 [4]	IC50 [5]
C[C@@H]1CC[C@]2(C(=O)O)CC[C@]3(C)C(=CC[C@@H]4[C@@]5(C)C(CO)=CC(C)(C)[C@@H]5CC[C@]43C)[C@@H]2[C@]1(C)O [HYPTASIENIC ACID]	10.9 µM	24.7 µM	15.5 µM	> 40 µM	21 µM
C/C=C(\C)C(=O)O[C@@H]1C/C(C)=C/CC[C@@]2(C)O[C@@H]2[C@@H](OC(=O)C(C)C(C)OC(C)=O)[C@H]1C(C)C (stereo not given in full) [TRIJUGIN I]	24.9 µM	> 40 µM	17.1 µM	> 40 µM	34 µM
